Source: PubChem BioAssay (several laboratories)
Compounds with a hit are over-represented: about 2.2% of the library has one in this group of screens.
HDAC3 inhib – human HDAC3 inhibition | O15379 | recombinant HDAC3, fluorogenic peptide/trypsin coupled, fluorescence | inhibition, % at 8.3 µM | 320,000 tested, 0.15% active; in the data active = inhibition above about 26%, passing the limit was not always enough; inconclusive = no clear call, values can overlap the other calls
Target sequence (O15379 whole entry, looked up): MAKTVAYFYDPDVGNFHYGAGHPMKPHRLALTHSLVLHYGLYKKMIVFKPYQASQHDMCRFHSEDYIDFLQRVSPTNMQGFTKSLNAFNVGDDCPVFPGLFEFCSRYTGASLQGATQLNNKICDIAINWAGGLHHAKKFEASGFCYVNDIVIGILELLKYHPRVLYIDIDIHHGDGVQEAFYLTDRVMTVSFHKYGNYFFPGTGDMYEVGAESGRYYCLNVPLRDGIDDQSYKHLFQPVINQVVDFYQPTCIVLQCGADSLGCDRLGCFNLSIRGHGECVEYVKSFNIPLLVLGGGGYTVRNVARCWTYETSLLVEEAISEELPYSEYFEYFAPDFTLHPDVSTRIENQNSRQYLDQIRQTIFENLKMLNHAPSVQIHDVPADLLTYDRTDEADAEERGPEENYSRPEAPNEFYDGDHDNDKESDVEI
T cruzi inh – T. cruzi replication inhibition; T. cruzi beta-gal in NIH3T3, luminescence, 90 h; inhibition, % (concentration not given with the values); 300,000 tested, 1.4% active; AID 1885;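 active = mean inhibition across valid replicates above about 55%, limit read from the data; inconclusive = mean below that limit but half or more replicates reach it; inactive = mean below it, under half of replicates reach it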;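 also: signal also drops with host cell toxicity which is not excluded here; 0% = plate median of DMSO wells and 100% = zero luminescence signal; higher percent means less beta-gal luminescence so fewer parasites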
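System: NIH/3T3 fibroblasts plus reporter T. cruzi. Medium: DMEM plus 2% FBS. Probe or stimulus: 5000 reporter trypomastigotes per well. Compound: single 50 nL compound addition per well in DMSO. Incubation: co-culture of at least 90 h after 3 h attachment. Detection: GalScreen β-gal luminescence, detergent lysis, 60 min. Evaluation: parasite load inhibition, %.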
Efflux pump mplx – antifungal efflux pump inhibition, Nile Red retention; AID 485275; S. cerevisiae Candida pump triplex; 330,000 tested, 0.44% active; inhibition, % at 10 µM;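 active = plate passing quality check with inhibition over a set limit, or well fluorescence over plate mean plus 4 SD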;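 also: Nile Red retained in pooled yeast measured as flow cytometry median fluorescence; 0% = buffer negative control and 100% = Enniatin B positive control; higher means more Nile Red kept so more efflux inhibition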
PolyA inh – yeast polyadenylation inhibition; AID 1875; 300,000 tested, 0.02% active; activity score, % at 12 µM; S. cerevisiae SKY197-pL101 polyadenylation reporter, beta-gal luminescence; efflux-impaired pdr1/pdr3 knockout yeast; score 100 = 6 SD above DMSO;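 active = lowest replicate activity score at least 50, where 100 means six control SD above control mean; inconclusive = lowest score under 50 but half or more replicates reach 50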;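 also: yeast exposed to compound for 9 h at 30 °C; higher score means more reporter readthrough which indicates perturbed polyadenylation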
AI-2 QS mod – modulators of Vibrio harveyi AI-2 quorum sensing system. Vibrio harveyi JMH597 AI-2 luminescence/OD600 ratio, 9 h; stronger effect = lower value; strain lacks LuxN and CqsS sensors; 0 = neutral-control median. activity change, % at 7.5 µM. 300,000 tested, 0.4% active. AID 2094; in the data active = activity change below about -75%, passing the limit was not always enough; inconclusive = no clear call, values can overlap the other calls;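 also: luminescence divided by OD600 gain over 9 h not by final OD600 alone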
Yeast cmpd fluor – counter-screen for efflux pump inhibitors: compound fluorescence; shares compounds with Efflux pump mplx; S. cerevisiae AD/pABC3, flow cytometry; fluorescence ratio to DMSO, % at 10 µM; 1,700 tested, 4% active; AID 588517;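 active = fluorescence ratio to DMSO above its plate's cutoff, the plate mean ratio plus 5 SD, cut at about 210% in these data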;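 also: unstained yeast with no Nile Red so the signal is compound autofluorescence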
Mdr1 pump inh – inhibitors of Candida albicans Mdr1 efflux pump; shares compounds with Efflux pump mplx; S. cerevisiae AD/CaMDR1, Nile Red efflux, flow cytometry; inhibition, % at 10 µM; 1,700 tested, 1% active; AID 588518; in the data active = inhibition above about 26%;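 also: 0% = DMSO vehicle and 100% = reference inhibitor; higher means more Nile Red retained so more efflux inhibition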
CaCdr2 efflux inh – inhibitors of Candida albicans Cdr2 efflux pump; shares compounds with Efflux pump mplx; S. cerevisiae AD/CaCDR2, Nile Red retention, flow cytometry; Nile Red retention ratio vs DMSO, % at 10 µM; 1,700 tested, 4% active; AID 588520; in the data active = Nile Red retention ratio vs DMSO above about 190%;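 also: higher ratio means more blocking of Cdr2 efflux of the dye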
CaCdr1 efflux inh – Candida Cdr1 efflux pump inhibition. shares compounds with Efflux pump mplx. S. cerevisiae AD/CaCDR1, Nile Red efflux, flow cytometry. inhibition, % at 10 µM. 1,700 tested, 1% active;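 active = inhibition above the screen-wide mean plus twice its standard deviation, cut at about 32% in these data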
Starred values were filed as active, the others as inactive; ? = inconclusive; · = not tested or not shown; + = active, no number.

SMILES	HDAC3 inhib	T cruzi inh	Efflux pump mplx	PolyA inh	AI-2 QS mod	Yeast cmpd fluor	Mdr1 pump inh	CaCdr2 efflux inh	CaCdr1 efflux inh
Cc1ccc(C(=O)NNC(=O)CCCN2C(=O)/C(=C/c3ccccc3Cl)SC2=S)cc1	-7	-20	0	6	9	·	·	·	·
COc1ccc(NC(=O)/C(C#N)=C/c2cccnc2)c(OC)c1	12	4	0	-5	22	·	·	·	·
O=C(CN1C(=O)CCSc2ccccc21)Nc1ccc2c(c1)OCO2	-8	5	0	8	8	95	0	107	0
CCCCNC(=O)COC(=O)c1ccccc1F	-5	-2	0	-3	28	·	·	·	·
N#Cc1nnn(-c2cc(Cl)cc(Cl)c2)c1N	1	18	0	-3	9	·	·	·	·
COc1cccc(-c2sc3ccc(OC)cc3c2-c2ccc(OCCN3CCOCC3)cc2)c1	-5	·	70*	·	·	91	13	102	67*
c1ccc(SCCOCCN2CCOCC2)cc1	-3	12	0	2	5	·	·	·	·
COc1ccccc1CN(Cc1cc2cc3c(cc2[nH]c1=O)OCCO3)Cc1nnnn1Cc1ccco1	8	-4	1.4*	5	17	100	0	107	0
O=C(NCc1ccccc1Cl)C(=O)NCC1OCCN1S(=O)(=O)c1ccc(F)cc1 (configuration not stated)	7	-3	-2	-4	14	·	·	·	·
COc1ccc(OCCCCn2c(CO)nc3ccccc32)cc1	4	4	0	-3	13	·	·	·	·
CCOC(=O)Cc1cc(-c2ccc(OC)cc2)nc2ccc3ccccc3c12	-5	44	10*	13	6	91	0	106	0
COc1cc(/C=C(\C#N)C(=O)Nc2cccc3ncccc23)cc(OC)c1OC	-6	-5	3.4*	-15	28	98	0	118	0
Cn1c(=O)c(C#N)c(-c2ccc(F)cc2)c2cc(C(=O)c3cc(Cl)cc(Cl)c3O)cnc21	10	-2	0.3*	-9	62	92	0	106	0
Cc1c(N/C(=N/S(=O)(=O)c2ccc(F)cc2)c2ccccc2)c(=O)n(-c2ccccc2)n1C	-1	6	0	10	-2	·	·	·	·
CCCCNC(=O)C(Cc1ccccc1)NS(=O)(=O)c1ccc2c(c1)c(=O)n(C)c(=O)n2C (configuration not stated)	1	·	1.8*	·	·	100	0	87	0
O=C(O)c1ccc(N2C(=O)/C(=C/c3ccc(-c4ccc([N+](=O)[O-])cc4)o3)C=C2c2ccccc2)cc1	11	4	4.7*	-22	40	734*	2	+	2
Cc1ccc2sc(N(CCCN(C)C)C(=O)c3ccc(Br)s3)nc2c1C	13	70*	0.9*	16	28	104	0	280*	0
O=C(c1cc(COc2c(F)cccc2F)on1)N1CCC(c2ccccc2Cl)C1 (configuration not stated)	-7	15	0	12	7	·	·	·	·
NC(=S)NC(c1ccccc1)c1ccncc1 (configuration not stated)	-6	-5	0	2	20	·	·	·	·
Nc1ccc2nc(-c3cccc(-c4nc5ccc(N)cc5[nH]4)c3)[nH]c2c1	-8	-6	2.1*	3	10	101	0	119	0
CCC(CC)NC(=O)CCCSc1nc2ccccc2[nH]1	-1	-9	0	-10	16	·	·	·	·
CCN(CC)c1ccc(NC(=O)COc2ccc(C#N)cc2)cc1S(=O)(=O)Nc1ccc(OC)cc1	0	29	0	6	0	·	·	·	·
C[n+]1ccc(/C=C/c2c[nH]c3ccc(F)cc23)cc1	5	?	4	-2	1	·	·	·	·
Cc1ccccc1NC(=S)NCc1ccccc1	-8	-15	8.9*	2	-6	95	0	112	0
Cc1ccc(F)cc1NC(=O)c1sc2ncn(CC(=O)N3CCN(c4ccccn4)CC3)c(=O)c2c1C	1	-9	0	-9	7	·	·	·	·
SMILES	HDAC3 inhib	T cruzi inh	Efflux pump mplx	PolyA inh	AI-2 QS mod	Yeast cmpd fluor	Mdr1 pump inh	CaCdr2 efflux inh	CaCdr1 efflux inh
CCNS(=O)(=O)c1ccc2c(c1)NCC2	1	2	12*	18	-3	105	0	95	0
O=C(Oc1c(-c2ccccc2)c(=O)n2c3c(cccc13)CC2)c1ccccc1	10	5	0	-10	-23	161	0	91	3
CC1(C)COC(c2ccc(F)c([N+](=O)[O-])c2)=N1	6	-20	0	4	18	·	·	·	·
Cc1c(CCOC(=O)C23CC4CC(CC(C)(C4)C2)C3)sc[n+]1Cc1ccccc1	6	?	1.2*	5	46	114	1	+	0
c1ccc(C[C@H]2CN=C(Nc3ccccc3)N2CCC2CCCC2)cc1	-1	·	0	·	·	·	·	·	·
C=CCn1c(SCc2ccc(C(=O)OC)cc2)nnc1-c1sc(N)nc1C	5	4	15*	7	8	106	0	101	0
OCC[C@H]1C[C@@H](O)[C@H](O)[C@]2(Cc3ccccc3CCO2)O1	1	·	0	·	·	·	·	·	·
O=C(Nc1ccc(CN2CCOCC2)cc1)c1ccc(Br)o1	-2	-32	1.7*	-8	26	93	0	108	0
COc1ccc2nc(NC(=O)Nc3ccccc3)sc2c1	·	0	0	0	19	·	·	·	·
CCc1ccc(NC(=O)CSc2nnnn2C)cc1	-2	-8	0	13	20	·	·	·	·
NS(=O)(=O)c1ccc(NC(=O)CSc2nnc(Cc3cccs3)n2-c2ccccc2)cc1	2	-4	0	?	21	104	0	97	0
Cn1ccc(C(=O)Nc2sc3c(c2C(N)=O)CCCCC3)n1	-1	-6	0	8	18	·	·	·	·
CCCCC(CC)CN=C(N)NC(N)=NCCCCCCN=C(N)NC(N)=NCC(CC)CCCC (configuration not stated)	?	·	2.2*	·	·	93	0	131	0
COc1ccc2sc(-c3ccccc3OC)c(-c3ccc(OCCN4CCOCC4)cc3)c2c1	·	·	128*	·	·	106	89*	94	100*
CC1=C(C)CC(C(=O)Nc2cccc([N+](=O)[O-])c2)C(C(=O)O)C1 (configuration not stated)	0	-9	35*	6	0	98	0	91	0
